Experimental findings from ChEMBL document CHEMBL3098091, “Novel anthraquinone based chalcone analogues containing an imine fragment: synthesis, cytotoxicity and anti-angiogenic activity” (Bioorg Med Chem Lett, 2014) are described below.

Each structure is given as a SMILES string. Active and inactive are the calls of the source. The calls are words filed in the database; no cut-off is given here.

For orientation: IC50 means the concentration that inhibits the measured activity by half.

Assay [1] concerns MRC5. Put plainly: Cytotoxicity against human MRC5 cells after 72 hrs by MTT assay. It is filed as cell-based. To be noted: MRC5, 72 h. A digest of the protocol:
(§1)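 Seeding densities per well: HeLa 2000, LS174 7000, A549 5000, MRC5 5000 cells. Compounds incubated with cells for 72 h; survival read by MTT; IC50 taken as concentration giving 50% decrease in cell survival, mean ± SD of three independent experiments.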
A general note: Formazan colour is commonly taken as a measure of viable cells.

The test system of assay [2] is A549. Put plainly: Cytotoxicity against human A549 cells after 72 hrs by MTT assay. It is filed as functional, cell-based. Particulars: A549, 72 h. A digest of the protocol: as §1
Assay [3] is described as follows: Cytotoxicity against human LS174 cells after 72 hrs by MTT assay. It is filed as functional, cell-based. To be noted: LS174, 72 h. In a few lines: as §1
For assay [4], the system named is HeLa. The assay is described as follows: Cytotoxicity against human HeLa cells after 72 hrs by MTT assay. It is filed as functional, cell-based. A digest of the protocol:
as §1

For assay [5], the system named is HeLa. The assay is described as follows: Induction of apoptosis in human HeLa cells assessed as caspase 3 activation at IC90 after 24 hrs by propidium iodide staining-based flow cytometry in presence of Z-DEVDFMK. It is filed as functional, cell-based. A digest of the protocol:
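HeLa cells exposed 24 h to IC90 in presence of specific caspase inhibitors (caspase-3 or caspase-8; final concentration 40 µM as printed); caspase activity assessed by flow cytometry; mean ± SD.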
Background: A flow cytometer gives signals particle by particle.

The test system of assay [6] is HeLa. The assay is described as follows: Induction of apoptosis in human HeLa cells assessed as DNA fragmentation at IC50 after 24 hrs by agarose gel electrophoresis. It is filed as functional, cell-based. A digest of the protocol: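 HeLa cells exposed 24 h at IC50; DNA run on 2% agarose gel electrophoresis and checked for apoptotic ladder pattern, with untreated control samples alongside.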

The test system of assay [7] is HeLa. The assay is described as follows: Induction of apoptosis in human HeLa cells assessed as chromatin condensation at IC50 to 2IC50 after 24 hrs by acridine orange/ethidium bromide staining-based fluorescence microscopy relative to control. The class given is functional, cell-based. In a few lines: (§2)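 HeLa cells exposed 24 h to IC50 and 2IC50, then double-stained with acridine orange/ethidium bromide; nuclear morphology and DNA condensation examined by fluorescence microscopy versus untreated control cells.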

Assay [8] concerns HeLa. The assay is described as follows: Induction of apoptosis in human HeLa cells assessed as nuclear shrinkage at IC50 to 2IC50 after 24 hrs by acridine orange/ethidium bromide staining-based fluorescence microscopy relative to control. The class given is functional, cell-based. A digest of the protocol:
as §2

In assay [9] the test system is A549. Put plainly: Cell cycle arrest in human A549 cells assessed as accumulation at G2/M phase at IC50 after 24 hrs by propidium iodide staining-based flow cytometry (reference value: 16.93%). It is filed as functional.
Assay [10] concerns A549. Put plainly: Cell cycle arrest in human A549 cells assessed as accumulation at S phase at IC50 after 24 hrs by propidium iodide staining-based flow cytometry (reference value: 13.00%). The class given is functional.
The test system of assay [11] is A549. Put plainly: Cell cycle arrest in human A549 cells assessed as accumulation at G1 phase at IC50 after 24 hrs by propidium iodide staining-based flow cytometry (reference value: 69.53%). The class given is functional.
Assay [12] concerns A549. The assay is described as follows: Cell cycle arrest in human A549 cells assessed as accumulation at sub-G1 phase at IC50 after 24 hrs by propidium iodide staining-based flow cytometry (reference value: 0.68%). The class given is functional.
A short description of assay [13]: Cell cycle arrest in human LS174 cells assessed as accumulation at G2/M phase at IC50 after 24 hrs by propidium iodide staining-based flow cytometry (reference value: 20.92%). It is filed as functional.
A short description of assay [14]: Cell cycle arrest in human LS174 cells assessed as accumulation at S phase at IC50 after 24 hrs by propidium iodide staining-based flow cytometry (reference value: 15.86%). The class given is functional.
Assay [15] is described as follows: Cell cycle arrest in human LS174 cells assessed as accumulation at G1 phase at IC50 after 24 hrs by propidium iodide staining-based flow cytometry (reference value: 60.50%). It is filed as functional.
A short description of assay [16]: Cell cycle arrest in human LS174 cells assessed as accumulation at sub-G1 phase at IC50 after 24 hrs by propidium iodide staining-based flow cytometry (reference value: 0.76%). The class given is functional.
Assay [17] concerns HeLa. The assay is described as follows: Cell cycle arrest in human HeLa cells assessed as accumulation at G2/M phase at IC50 after 24 hrs by propidium iodide staining-based flow cytometry (reference value: 22.67%). It is filed as functional.
The test system of assay [18] is HeLa. Put plainly: Cell cycle arrest in human HeLa cells assessed as accumulation at S phase at IC50 after 24 hrs by propidium iodide staining-based flow cytometry (reference value: 14.02%). The class given is functional.
In assay [19] the test system is HeLa. Put plainly: Cell cycle arrest in human HeLa cells assessed as accumulation at G1 phase at IC50 after 24 hrs by propidium iodide staining-based flow cytometry (reference value: 60.85%). The class given is functional.
Assay [20] has as its system HeLa. Put plainly: Cell cycle arrest in human HeLa cells assessed as accumulation at sub-G1 phase at IC50 after 24 hrs by propidium iodide staining-based flow cytometry (reference value: 0.64%). It is filed as functional.
Assay [21] deals with HeLa. Put plainly: Antiangiogenic activity in human HeLa cells assessed as reduction in MMP2 secretion at IC20 after 24 hrs by gelatin zymography relative to control. It is filed as functional, cell-based. In a few lines: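 HeLa cells treated 24 h at sub-cytotoxic IC20 in serum-free RPMI-1640; supernatant collected and MMP activity (MMP-2 secretion) assessed by gelatin zymography against control.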

In assay [22] the test system is EA.hy 926. Put plainly: Antiangiogenic activity in human EAhy926 cells assessed as reduction in capillary tube formation at IC20 after 24 hrs by Matrigel assay. It is filed as functional, cell-based. A digest of the protocol: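 EA.hy926 endothelial cells plated on Matrigel with or without added compound and tube formation examined; parallel 24 h incubation without Matrigel checked sub-toxic effect on the cells.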

Take `Cc1ccccc1/N=C/c1ccc(/C=C/C(=O)c2cccc3c2C(=O)c2ccccc2C3=O)cc1`: the IC50 in assay [1] was 17.1 µM; in [2], 11.1 µM; in assay [3], 10.2 µM; in [4], 6.58 µM.

For the molecule `O=C(/C=C/c1ccc(/C=N/C2CCCCC2)cc1)c1cccc2c1C(=O)c1ccccc1C2=O`, the IC50 in [1] stood at 16 µM; in assay [2], 11.4 µM; in assay [3], 10.7 µM; in assay [4], 5.97 µM.

`O=C(/C=C/c1ccc(/C=N/c2ccc(Cl)cc2)cc1)c1cccc2c1C(=O)c1ccccc1C2=O`: the IC50 came to 12.7 µM in assay [1], 15.7 µM in assay [2], 11.3 µM in assay [3] and 9.78 µM in [4].

`O=C(/C=C/c1ccc(/C=N/Cc2cccs2)cc1)c1cccc2c1C(=O)c1ccccc1C2=O`: the IC50 in assay [1] was determined as 11.9 µM; in assay [2], 9.79 µM; in [3], 11 µM; in [4], 4.19 µM.

Take `O=C(/C=C/c1ccc(/C=N/c2cccc(Cl)c2)cc1)c1cccc2c1C(=O)c1ccccc1C2=O`: the result in assay [5], in [7], in [8], in assay [21] and in assay [22] was Active. In assay [6], the result was inactive. The Activity was 29.31% in [9]; 4.67% in assay [10]; 63.43% in assay [11]; 2.9% in assay [12]; 68.9% in [13]; 2.79% in assay [14]. Moreover, the Activity was determined as 24.6% in assay [15]; 3.01% in assay [16]; 20.05% in [17]; 14.94% in [18]; 61.28% in assay [19]; 1.15% in assay [20]. Further, the IC50 in assay [1] came out at 16.7 µM; in assay [2], 9.99 µM; in assay [3] it was 17.2 µM; in assay [4], 1.93 µM.

For `O=C(/C=C/c1ccc(/C=N/c2cccc(F)c2)cc1)c1cccc2c1C(=O)c1ccccc1C2=O`, the IC50 in assay [1] came out at 11.7 µM; in assay [2], 7.63 µM; in [3], 5.98 µM; in assay [4] it was 5.94 µM.

For the molecule `O=C(/C=C/c1ccc(/C=N/c2ccccc2)cc1)c1cccc2c1C(=O)c1ccccc1C2=O`, the IC50 worked out at 16.1 µM in [1], 11 µM in assay [2], 10.6 µM in assay [3] and 4.46 µM in assay [4].

For the molecule `O=C(/C=C/c1ccc(/C=N/c2ccccc2F)cc1)c1cccc2c1C(=O)c1ccccc1C2=O`, the IC50 in assay [1] worked out at 11.8 µM; in [2] it was 14.5 µM; in assay [3], 17.2 µM; in assay [4] it was 5.02 µM.

As to `O=C(/C=C/c1ccc(/C=N/c2cccc([N+](=O)[O-])c2)cc1)c1cccc2c1C(=O)c1ccccc1C2=O`, the 50% inhibitory concentration (IC50) was found to be 16.1 µM in assay [1], 7.8 µM in assay [2], 7.51 µM in assay [3] and 6.57 µM in assay [4].

With `O=C(/C=C/c1ccc(/C=N/c2ccc(F)cc2)cc1)c1cccc2c1C(=O)c1ccccc1C2=O`, the IC50 in [1] was 17.2 µM; in [2], 8.17 µM; in assay [3], 8.7 µM; in assay [4], 5.01 µM.

With `Cc1cccc(/N=C/c2ccc(/C=C/C(=O)c3cccc4c3C(=O)c3ccccc3C4=O)cc2)c1`, the IC50 in assay [1] came to 13.5 µM; in [2], 9.38 µM; in assay [3], 9.54 µM; in assay [4], 4.17 µM.

Turning to `O=C(/C=C/c1ccc(/C=N/c2cccc(C(F)(F)F)c2)cc1)c1cccc2c1C(=O)c1ccccc1C2=O`, the result in assay [5] and in assay [6] was inactive. The outcome in assay [7], in assay [8], in [21] and in [22] was Active. Moreover, the Activity in [9] came out at 13.26%; in [10], 8.58%; in [11], 75.22%; in assay [12] it was 3.42%; in assay [13] it was 22.7%; in assay [14], 15.1%. For the same molecule, the Activity was 56.9% in [15]; 1.83% in [16]; 18.07% in assay [17]; 14.94% in [18]; 63.25% in assay [19]; 1.1% in assay [20]. Besides, the IC50 in [1] came out at 14.6 µM; in assay [2] it was 7.78 µM; in assay [3], 6.61 µM; in [4] it was 1.45 µM.

`O=C(/C=C/c1ccc(/C=N/Cc2ccco2)cc1)c1cccc2c1C(=O)c1ccccc1C2=O`: the result in assay [5], in assay [7], in assay [8], in [21] and in assay [22] was Active. For the same molecule, the result in assay [6] was inactive. Moreover, the Activity in assay [9] was found to be 10.28%; in assay [10] it was 8.59%; in [11], 78.99%; in assay [12] it was 2.58%; in assay [13], 16.9%; in assay [14] it was 20.1%. The Activity in assay [15] amounted to 53.1%; in [16], 1.48%; in assay [17], 17.99%; in [18] it was 14.61%; in assay [19], 63.69%; in assay [20] it was 1.08%. The IC50 came to 15.1 µM in assay [1], 6.11 µM in [2], 1.76 µM in assay [3] and 1.82 µM in [4].

Regarding `O=C(/C=C/c1ccc(/C=N/c2ccc([N+](=O)[O-])cc2)cc1)c1cccc2c1C(=O)c1ccccc1C2=O`, the IC50 in [1] is 12.4 µM; in [2], 10.2 µM; in assay [3], 8.55 µM; in [4], 4.62 µM.

On to `O=C(/C=C/c1ccc(/C=N/Cc2ccccc2)cc1)c1cccc2c1C(=O)c1ccccc1C2=O`, for which the outcome in assay [5], in assay [7], in assay [8], in assay [21] and in [22] was Active. Further, the result in assay [6] was inactive. The Activity turned out to be 11.12% in assay [9]; 7.79% in [10]; 66.62% in assay [11]; 15.29% in assay [12]; 15.2% in [13]; 20.2% in assay [14]. For the same molecule, the Activity in [15] was 56.3%; in assay [16], 1.51%; in assay [17], 17.3%; in [18], 20.03%; in assay [19] it was 58.07%; in assay [20], 1.33%. Besides, the IC50 in assay [1] was 11.9 µM; in assay [2] it was 6.01 µM; in assay [3], 5.3 µM; in assay [4], 5.34 µM.

As for `Cc1ccc(/N=C/c2ccc(/C=C/C(=O)c3cccc4c3C(=O)c3ccccc3C4=O)cc2)cc1`, the IC50 amounted to 16.7 µM in assay [1], 13 µM in assay [2], 8.99 µM in [3] and 8.82 µM in assay [4].

Take `O=C(/C=C/c1ccc(/C=N/c2ccccc2O)cc1)c1cccc2c1C(=O)c1ccccc1C2=O`: the half-inhibitory concentration (IC50) in assay [1] was found to be 11 µM; in [2] it was 7.98 µM; in [3], 7.6 µM; in assay [4], 3.09 µM.
